From PubChem BioAssay
In the library only some 3.2% were active in any assay of this set; here they are far more common.
CHO parental Ca = ATP-evoked calcium signal inhibitors, parental CHO, primary screen, counter-screen for OX1R antagonist project, cell-based, fluorescence, Fluo-8 calcium dye. parental CHO-K1, ATP-induced calcium, Fluo-8 fluorescence. inhibition, % at 5.6 µM. actives 0.63% (n = 330,000);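 active = inhibition above that plate's mean sample inhibition plus 3 SD, cut at about 26% in these data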
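material = parental CHO cells | also added = ATP as calcium-mobilizing challenge | dosing = single point at 5.6 µM | detection = intracellular calcium via Fluo-8 no-wash fluorescent dye | read-out = % inhibition | benchmarks = low control ATP plus DMSO, high control DMSO only | repeats = one well per compound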
OX1R antag-1 = antagonists of human orexin 1 receptor (OX1R) | OX1R-expressing cells, FRET antagonist read-out | inhibition, % at 6.6 µM | actives 1.8% (n = 330,000); in the data active = inhibition mostly above about 38%, no sharp cut-off; inactive = mostly below about 40%
TRPN1 ag = zebrafish TRPN1 channel agonists, primary screen, cell-based, HEK293, calcium fluorescence | AID 1424, 2008 | HEK293 zebrafish TRPN1-YFP, Fluo-8 calcium fluorescence; 100% = response to 87 µM carbachol | actives 0.18% (n = 220,000) | activation, % at 3 µM | transient receptor potential cation channel N1 (TRPN1/NompC), Danio rerio;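 active = activation above its plate's cutoff, the mean activation of test wells on that plate plus 3 SD, cut at about 19% in these data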
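Material: zebrafish TRPN1-YFP in HEK293 cells. Doses: one dose of 3 µM, 0.3% DMSO. Incubation: dye 1 h 37 °C plus 30 min RT. Measured by: intracellular calcium fluorescence with Fluo-8.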
GPR7 antagonist = GPR7 receptor antagonists, primary screen, cell-based, fluorescence, single concentration; actives 1.1% (n = 290,000); GPR7-expressing cells, fluorescence antagonist assay; AID 1861, 2009; inhibition, % at 4.4 µM; Neuropeptides B/W receptor type 1 (Homo sapiens), P48145; in the data active = inhibition above about 16%, passing the limit was not always enough;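 note: cells stimulated with the agonist NPW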
TRPML3 ag = human TRPML3 channel agonists, primary screen, cell-based, HEK293 TRPML3-YFP, Fluo-8 calcium fluorescence, 3 µM | AID 1448, 2008 | 100% = the carbachol control signal | Mucolipin-3 (Homo sapiens), Q8TDD5 | actives 0.29% (n = 220,000) | activation, % at 3 µM;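 active = activation above its plate's cutoff, the mean activation of the plate's test wells plus 3 SD, cut at about 12% in these data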
Target sequence (Q8TDD5 whole entry, looked up): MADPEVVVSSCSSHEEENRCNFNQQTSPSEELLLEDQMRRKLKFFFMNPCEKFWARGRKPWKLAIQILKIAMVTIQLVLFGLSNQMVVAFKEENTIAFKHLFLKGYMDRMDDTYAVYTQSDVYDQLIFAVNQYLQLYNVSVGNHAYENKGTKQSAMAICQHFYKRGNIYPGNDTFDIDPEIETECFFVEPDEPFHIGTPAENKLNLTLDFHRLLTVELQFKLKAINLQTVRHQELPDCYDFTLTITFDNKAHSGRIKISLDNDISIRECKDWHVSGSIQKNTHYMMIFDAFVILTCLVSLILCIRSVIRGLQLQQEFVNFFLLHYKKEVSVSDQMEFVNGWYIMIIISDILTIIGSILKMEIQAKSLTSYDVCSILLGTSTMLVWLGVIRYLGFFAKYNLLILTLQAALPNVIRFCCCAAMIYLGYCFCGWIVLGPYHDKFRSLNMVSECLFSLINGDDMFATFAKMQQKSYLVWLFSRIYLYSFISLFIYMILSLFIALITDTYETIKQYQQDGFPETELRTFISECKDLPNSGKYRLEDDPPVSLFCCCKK
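Test system: TRPML3-YFP stable HEK293 cells. Doses: single point at 3 µM. Incubation: dye loading 1 h 37 °C then 30 min ambient, 125 s read. Signal: Fluo-8 calcium dye fluorescence, ex 470-495, em 515-575 nm. Measure: percent activation from peak-to-basal fluorescence ratio, scaled between DMSO and carbachol.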
OX1R antag-2 = OX1R (HCRTR1) antagonists, primary screen, fluorescence, CHO/OX1R cells, Fluo-8 calcium, orexin A; Fluo-8 calcium fluorescence; inhibition, % at 5 µM; actives 0.43% (n = 330,000); AID 434989, 2010;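 active = inhibition above its plate's threshold, mean inhibition of all tested compounds on the plate plus 3 SD, cut at about 37% in these data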
A number is an active result; - = inactive; . = no result given.

SMILES	CHO parental Ca	OX1R antag-1	TRPN1 ag	GPR7 antagonist	TRPML3 ag	OX1R antag-2
O=C(CSc1cccc[n+]1[O-])Nc1cc(Cl)ccc1[N+](=O)[O-]	-	38.3	.	.	.	-
COc1cccc(C(CC(=O)Nc2cccc3ccccc23)NC(=O)c2ccccc2)c1 (centres undefined)	-	35	-	-	-	-
CCc1c(C(=O)N/N=C/c2sccc2C)nnn1-c1nonc1N	-	-	.	-	.	-
Cc1cc2nc(SCCOC(=O)Nc3ccccc3)nc(C)c2cc1C	-	72	-	-	-	-
Cc1ccc(SCc2c(C(=O)N/N=C/c3ccoc3)nnn2-c2nonc2N)cc1	-	45	.	-	.	-
CC(C)Oc1ccc(Br)cc1C(=O)N/N=C/c1c[nH]c2ccccc12	-	40	.	-	.	-
Cc1ccc(N(C(=O)CCl)C(C(=O)NC2CCCCC2)c2cccnc2)cc1C (centres undefined)	-	-	-	-	-	-
Cn1c(SCC(=O)NC2CCCCC2)nnc1-c1cc2cc(Cl)ccc2o1	-	-	-	-	-	-
CCCC(=O)Nc1ccc(-c2cn3cccnc3n2)cc1	-	-	.	-	.	-
CCOC(=O)C1=C(CN2CC(C)CC(C)C2)NC(=O)NC1c1ccc2c(c1)OCO2 (centres undefined)	-	-	-	-	-	-
CCc1cccc(NC(=O)C2CCCN(S(=O)(=O)c3cccs3)C2)c1 (centres undefined)	-	52.1	.	-	.	-
C[C@@]12C(=O)N(c3cccc(F)c3)C(=O)N1[C@@H]1c3ccccc3OC[C@@H]1[C@H]2c1ccccc1	-	-	.	.	.	-
COC(=O)c1c(C)n(-c2ccc(OC)cc2)c2ccc(O)cc12	-	-	-	-	-	-
CN(C)S(=O)(=O)c1ccc(NC(=O)N2CCN(c3cccc(C(F)(F)F)c3)CC2)cc1	38.5	-	-	-	-	48.0
CCCn1c(-c2cccs2)nc2nc3ccccc3nc21	-	64	-	-	-	-
CC(C)C(NS(=O)(=O)c1ccccc1)C(=O)NC1CCCC1 (centres undefined)	-	-	.	-	.	-
Cc1ccc(S(=O)(=O)N(Cc2ccc(Cl)cc2)c2ccccc2C(=O)NCc2ccco2)cc1	-	-	-	-	-	-
CN1/C(=C\C(=O)COC(=O)c2ccc(O)cc2)C(C)(C)c2ccccc21	54	-	-	-	-	47
COc1cc(C(=S)N2CCOCC2)cc(Br)c1OS(=O)(=O)c1ccccc1	-	35	.	-	.	-
CN(C)CCCNC(=O)c1ccccn1	-	-	-	-	-	-
CCc1nc2n(n1)C(O)c1cc([N+](=O)[O-])ccc1S2 (centres undefined)	-	46.1	-	-	-	-
Cc1ccc(S(=O)(=O)c2cc3c(=O)n4ccccc4nc3n(CCCN3CCOCC3)c2=N)cc1C	-	-	.	-	.	-
COc1ccc2ccccc2c1/C=N/NC(=O)c1nnn(-c2nonc2N)c1C(C)C	-	60	.	-	.	-
COc1cccc(CNC(=O)CN2C(=O)CSc3ccc(S(=O)(=O)N4CCOCC4)cc32)c1	-	37.0	.	-	.	-
CC(=O)Nc1sc(N/N=C\c2ccco2)nc1-c1cccs1	-	-	-	-	-	-
SMILES	CHO parental Ca	OX1R antag-1	TRPN1 ag	GPR7 antagonist	TRPML3 ag	OX1R antag-2
CCOc1cc(CNCCO)cc(Br)c1OCc1ccccc1	-	-	-	-	-	-
COC(=O)c1cccc(NC(=O)/C=C/c2ccc3c(c2)OCO3)c1	-	52	-	-	-	-
O=C1NCCCC1C(=O)N/N=C/c1cccc([N+](=O)[O-])c1 (centres undefined)	-	-	-	-	-	-
Cc1ccc(CN2CCC(CNC(=O)Nc3ccccc3F)CC2)cc1	-	-	.	-	.	-
Cc1ccc(-c2nnn(CC(=O)N(c3ccc(F)cc3)C(C(=O)NC3CCCC3)c3ccco3)n2)o1 (centres undefined)	-	-	-	-	-	-
COc1cc(/C=C/C(=O)O)ccc1O	-	-	.	.	.	-
C/C(=N\NC(=O)c1nnn(-c2nonc2N)c1CN(C)c1ccccc1)c1ccccn1	-	-	.	-	.	-
COc1cccc(CNC(=O)CSc2ccc(-c3cccs3)nn2)c1	-	58	-	-	-	-
Nc1nnc(CC(=O)N/N=C/c2ccc([N+](=O)[O-])cc2)s1	-	75	-	-	-	-
O=C(Nc1ccc(Br)c(C(F)(F)F)c1)c1ccc(C(F)(F)F)cc1	40	62	-	-	-	60
COC(=O)c1c(C)oc2ccc(NS(=O)(=O)c3cccs3)cc12	-	40	-	-	-	-
CN(CC(=O)NCc1cccs1)S(=O)(=O)c1cccc2nsnc12	-	51	-	-	-	-
COc1cccc(NC2=C(NCCO)C(=O)c3ccccc3C2=O)c1	-	45.6	.	-	.	-
O=C(Nc1cccc2ccccc12)/C(=C\c1cccc([N+](=O)[O-])c1)NC(=O)c1cccs1	-	56	-	-	-	-
O=C(COC(=O)Cc1ccccc1F)NNC(=O)c1ccc([N+](=O)[O-])cc1	-	63.1	.	.	.	-
CCN(c1ccccc1)S(=O)(=O)c1ccc(C(=O)NCCCN2CCOCC2)cc1	-	-	.	.	.	-
Cc1[nH][nH]c(=O)c1C(c1ccc(-c2ccccc2C(=O)O)o1)c1c(C)[nH][nH]c1=O	-	50	-	-	-	-
COc1ccc(NC(=O)c2ccc(Cl)c(NC(=O)c3ccncc3)c2)cc1	-	-	-	-	-	-
COc1ccc(CCN(Cc2cccs2)S(=O)(=O)c2ccc(-n3cnnn3)cc2)cc1OC	-	-	-	-	-	-
CCOc1ccc(CN2CCN(Cc3cc4ccccc4[nH]3)CC2CCO)cc1 (centres undefined)	.	.	-	-	-	.
CCn1cc(Cl)c(C(=O)N2N=C(c3ccc4ccccc4c3)CC2c2ccccc2O)n1 (centres undefined)	60	-	-	-	-	-
COc1c(C)cc(C(=O)C2CCCN(C(=O)c3ccoc3)C2)cc1C (centres undefined)	-	50.8	-	-	-	-
Cc1[nH]c2ccccc2c1/C=N/NC(=O)c1cccc(F)c1	-	-	-	-	-	-
Cc1cccc(C(=O)NNC(=O)c2c(O)c3ccccc3n(C)c2=O)c1	40	-	.	-	.	-
O=C1c2ccccc2C(=O)C1c1ccnc2ccccc12	-	69	-	-	-	-
CCOC(=O)COn1c(=O)c(-c2ccc(OC)c(OC)c2)[n+]([O-])c2ccccc21	-	51.5	-	-	-	-
CCOC(=O)c1c(S(=O)(=O)NCC(=O)NCc2ccc(C)cc2)c(C)n(C)c1C	-	-	.	-	.	-
